Results published in the EternaBench riboswitch data.

Tested on: MS2 coat protein
Assay: apparent Kd, MS2 coat protein; higher = weaker binding; RNA-MaP array; FMN 200 µM where present
Method in brief: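 Apparent Kd: the median of filtered binding-curve fits from single clusters. Designs were transcribed on Illumina sequencing-chip clusters by stalled E. coli RNA polymerase and titrated with SNAP-549-labelled MS2 coat protein from 0.7 or 1.5 nM, doubling to 3 µM, in 100 mM Tris-HCl pH 7.5, 80 mM KCl, 4 mM MgCl2, BSA, DTT, yeast tRNA and Tween-20. Each series ran without and then with constant ligand, and green signal was normalised to red-channel RNA signal and control-cluster median Fmax.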

[1] = designed as: ON switch for flavin mononucleotide, no ligand
[2] = ligand present: flavin mononucleotide, designed as: ON switch for flavin mononucleotide
[3] = designed as: OFF switch for flavin mononucleotide, no ligand
[4] = ligand present: flavin mononucleotide, designed as: OFF switch for flavin mononucleotide

Row | Sequence | apparent Kd [1] [nM] | apparent Kd [2] [nM] | apparent Kd [3] [nM] | apparent Kd [4] [nM]
1 | ACAUGAGGAUCACCCAUGUAGAAUGAAGAAGGUAGAUAAUUGUGUUUCACCCAUGUACAUAAAUCUAAGGAUAUUCUAAUAAUU | 12.3 | 7.35 | – | –
2 | AUUUCGUUAGCAGGAUAUGGACAGGCCUGUCCGUAUUGAGUCAGUAACAUGAGGAUCACCCAUGUCCAGAAGGGCUCGAAGGGA | – | – | 11.2 | 12.3
3 | ACGACGAAAGUCGAACGAUGUAGCAGAAGGACAUGAGGAUCACCCAUGUCAGCUGUAACAGCCAUGUAGGAUAUGCUACAUCGG | – | – | 4.37 | 5.85
4 | AUUUUAUAAUAGAAGGUAGACUUCAUGAGGAUCACCCAUGUGUUGGUACUAAGGAUAUGUAAUAACAUGAGGAUCACCCAUGUU | 16.1 | 15.2 | – | –
5 | AAACCGUGUGGAGGAUAUGCAGUUGAGGUGAGGUAGCAACUCUAUACGACAGCAGAAGGCCACAUGAGGAUCACCCAUGUAGGU | – | – | 489 | 158
6 | UUGGAGAUAGGAUAUACGAGGAGAGUUGAGGGAAGGUGAUGACAUGAGGAUCACCCAUGUAGAAGGAUCAGGAG | – | – | 144 | 87.2
7 | GCUGCGCGAGGAUAUGCGGUUUGUGCUUUGGGCCCUGGCGUACAUGAGGAUCACCCAUGUAGAAGGCGUGUGGG | – | – | 43.6 | 38.4
8 | AGAAACUACGAGAAGGACAUGAAAAGUGCCGCAAACAUGAGGAUCACCCAUGUAGGAUAUCGUAGUUUCAGGAUCGUGAGAUCA | – | – | 15.8 | 108
9 | CUCCUGUGAUUAGGAUAUGUGCGCACUGUGCUAGCAGAAGGGAUCACAUGAGGAUCACCCAUGUGAGUAGCUCACUGUAAAGGG | – | – | 111 | 107
10 | CGCUAAGAUGGGUCUAAUGGACCACAGGAUAUGCUUGUACAUGAGGAUCACCCAUGUAAUAUUGUGCAGAAGGGUGGAUUUGCG | 18.9 | 7.03 | – | –
11 | UCGCUGCGAGGAUAUACAUGAGGAUCACCCAUGUACGGGUCCGGGUCUUCGUCCAUUAGUAGAAGGCGCAGUGA | – | – | 52.8 | 325
12 | GCACGGUAUGUAGGAUAUGCAUAGCAUUGCUAUGCAGAAGGACAUGAGGAUCACCCAUGUAUGUAUUCCAUACAUUUCCCGUGC | – | – | 5.73 | 5.74
13 | GAUGCACAUGAGAAGGCGAUCAUGAAACAUGAUCGAGGAUAUCAUGUAAACAUGAGGAUCACCCAUGUAUGGGAAAAGUGCAUC | 119 | 12.1 | – | –
14 | UGGUACUAGGGAGGAUAUGGGAAGAUACAUGAGGAUCACCCAUGUUUAAGAAUGCCGAGAGGCAACUAGAAGGCCCAAGUACCU | 425 | 18.6 | – | –
15 | UCGGCCGCUGGGUUGUACGAUGACAGAAGGGCACACCGGGUGCCGCACAUGAGGAUCACCCAUGUGCAGGAUAUGUCAUCCUGA | – | – | 11.1 | 8.25
16 | CGUUGGUUAGGAUAUAGCCUCCUGGUGGGAAGGCCGGGUGGCUAGAAGGAACAUGAGGAUCACCCAUGUAUGGA | – | – | 62.6 | 33.3
17 | GGGUGCAUCGGAGGAUAUCAUGUAAAUACAUGAGGAUCACCCAUGUCGAUGGAGACAUCGGAGAUUGAGAAGGCCGAUGUACCG | 172 | 8.99 | – | –
18 | GAAGCACGCACAGGAUAUCCGGCGGCGCUCGUCGGAGAAGGGUGACAUGAGGAUCACCCAUGUACGUGCAACUCAGUUUGAGAG | 21.5 | 13.9 | – | –
19 | CAGGUAGACUGAGGAUAUACACUAAACAGCUAGUCUAUCUAGCUGACCACAUGAGGAUCACCCAUGUAGAAGGCAGUCUGCCUG | – | – | 18.1 | 39.2
20 | UACAUGUGAGGAUAUGUACGAGGCCCUGACGGGUCUCGCAGGCAGAAGGCACAUGAGGAUCACCCAUGUGACCG | – | – | 24.7 | 96.6
21 | GCUUAAGUAGGAUAUACUUGGGCUCGGCUGAUGUGCCUAAAACAUGAGGAUCACCCAUGUAGAAGGACUAAAGC | – | – | 13.9 | 12.1

Row | Sequence | apparent Kd [1] [nM] | apparent Kd [2] [nM] | apparent Kd [3] [nM] | apparent Kd [4] [nM]
22 | CUCCGCGCUGUCAGGAUAUCCAGGGCCUACCGGCCGGAGAAGGGACAUGAGGAUCACCCAUGUUCGGGUUAGCA | – | – | 15.7 | 17.6
23 | GGAUGUCUGGAGGAUAUACAGACUAUUAGAUCAGUAGAAGGUCAGACAUGAGGAUCACCCAUGUUAGUGUAUCC | – | – | 52 | 473
24 | CAGGAUAGAGGAUAUACAUAGAUACAGAUUCAUGUGAUCCUACAUGAGGAUCACCCAUGUAGAAGGCUAACCUG | – | – | 288 | 82.2
25 | GGGUACGUCGGAGGAUAUCAUGUAAAUACAUGAGGAUCACCCAUGUCGAUGGAGACAUCGGAGAUUGAGAAGGCCGAUGUACCG | 192 | 8.89 | – | –
26 | GCAGCUAAUGCAGGAUAUCAGCACGUGUAGUGCUGAGAAGGGCACAUGAGGAUCACCCAUGUGAUCAAUUAAUGUUAAUGCUGC | – | – | 18.1 | 57.5
27 | AAUUCACAUGAGGAUCACCCAUGUCAGGAUAUGGUUUCACGUUUUUCUUUGCUUGAGGCCAGAAGGGACAGCUA | – | – | 62.8 | 68.5
28 | ACCUCACAUGAGGAUCACCCAUGUCAGGAUAUUCAAACAGGCGAAACUCCGCCUUCUCGAAGAAGGGACAUUAA | – | – | 15.9 | 64.5
29 | ACUGUCCGAGAGAAGGGAACAUGAGGAUCACCCAUGUUACCUCACCUGGUGACGGAACUCCAAGUUCAGGAUAUCUCGAGCGGC | – | – | 4.85 | 5.98
30 | GACUUGUUAGGAUAUCUUACUUUUGCAUCAUAGUAACCAUUGGAGAAGGGACAUGAGGAUCACCCAUGUUUGGA | – | – | 32.9 | 28.9
31 | AAUUAUUUGUAGAAGGAAGGAGAUUUUGUAUUCUUAGGAUAUACUAUUACAUGAGGAUCACCCAUGUUUGAAGGGUUGCUAUGU | – | – | 74.2 | 82.2
32 | AGAUGUGAACAUGAGGAUCACCCAUGUGACUAGGUUUAUUUCAGAAGGCAUUUAUAGAGAUUAUAUGAGGAUAUGAAGUUUUAA | 12.4 | 6.45 | – | –
33 | GUCAGCUCGUCAGGAUAUACGUCACUGCUUCGGCAGUGUGGUAAGAUCACAUGAGGAUCACCCAUGUAGAAGGGACGAGCUGAU | – | – | 12.3 | 291
34 | UUUUUAUUUGCAGGAUAUUGUUUUUUAUUACUUCAAGAAGGGCAUUACAUGAGGAUCACCCAUGUCAUCCUAUGGUUUACUAGU | – | – | 10.6 | 10.4
35 | UUCAUGUGAGGAUAUGCGGCACCAGGUGGGCCUGGCGCUGAGCAGAAGGCACAUGAGGAUCACCCAUGUGCUCC | – | – | 29.7 | 56.7
36 | CAGCGAAAGUAGAAGGUAUUAAUUAAAUUUAAAUAAGGAUAUACAUGAGGAUCACCCAUGUCCUUCAGCUGGAUAUAUAUUAAU | – | – | 39.1 | 29.1
37 | CGUAGGAUCCAGAAGGCAUGAACAUGAGGAUCACCCAUGUCAAAAUACAUGAGGAUAUGGAUCCUACGAAAAGUGCGAAAGCAC | 5.11 | 4.38 | – | –
38 | UGUGUGUGGCAGGAUAUGCAGGUAAUAGGACGGGUAGAAGGGUCUACAUGAGGAUCACCCAUGUGGCCGGUUGG | – | – | 16.1 | 16
39 | GUGGUCAGACAUGAGGAUCACCCAUGUGGAAUAAAUAAGGAGAAGGAUAUUCAAUAUAGGAUAUAGAAGAAGGUCUGGUUGGUG | 73.7 | 82.7 | – | –
40 | GGACGUCACAUUAACAUGAGGAUCACCCAUGUCAAAAGACAUGAGGAUAUGGAUGCGAAACGCAUCCAGAAGGCAUGGACGUCC | 629 | 41.1 | – | –
41 | CACCGUUAAGGAGGAUAUCGUACAUGAGGAUCACCCAUGUAAUAAAUGAGAAUUUCGGAUGUAUGCGAGAAGGCCUAAAUCGGC | – | – | 49.5 | 42
42 | GCCAUCACAUGAGGAUAUGCUCCCGUUUCGGGAGCAGAAGGCGUGUCAUAAGACAUGAGGAUCACCCAUGUAGCUAAGAUGGCA | 321 | 12.6 | – | –
